Data published in ChEMBL document CHEMBL1155379, “Effect of 3'-end capping of aptamer with various 2',4'-bridged nucleotides: Enzymatic post-modification toward a practical use of polyclonal aptamers” (Bioorg Med Chem Lett, 2010).

Columns and labels:
[1] = Chemical stability in presence of snake venom phosphodiesterase 1 assessed as oligonucleotide degradation after 120 mins by PAGE; type: physicochemical; details: 2 h
Prothrombin = Prothrombin (Homo sapiens, UniProt P00734); test: Binding affinity to human thrombin after 30 mins by non-equilibrium capillary electrophoresis
Outline: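 Capillary electrophoresis of aptamer–thrombin mixtures: aptamer 1 nM with thrombin 4 nM in 20 mM Tris-HCl (1 mM MgCl2) pH 7.4 sample buffer; running buffer 100 mM sodium borate pH 8.35; separation +12 kV, injection 0.5 psi × 7.8 s. Kd derived from binding saturation curves over varied thrombin concentrations.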

SMILES	Stability [1]	Kd (Prothrombin) [nM]
C=C1NC(=O)C(C)=CN1[C@H]1C[C@H](OP(=O)(O)OC[C@H]2O[C@@H](n3cnc4c(=O)[nH]c(N)nc43)[C@H](O)[C@@H]2OP(=O)(O)OC[C@H]2O[C@@H](n3cnc4c(N)ncnc43)[C@H](O)[C@@H]2OP(=O)(O)OC[C@H]2O[C@@H](n3ccc(N)nc3=O)[C@H](O)[C@@H]2OP(=O)(O)OC[C@H]2O[C@@H](n3cc(C)c(=O)[nH]c3=O)C[C@@H]2OP(=O)(O)OC[C@@]23CO[C@@H]([C@H](n4cc(C)c(=O)[nH]c4=O)O2)[C@@H]3O)[C@@H](COP(=O)(O)O[C@H]2[C@@H](O)[C@H](n3cnc4c(=O)[nH]c(N)nc43)O[C@@H]2COP(=O)(O)O[C@H]2[C@@H](O)[C@H](n3cnc4c(=O)[nH]c(N)nc43)O[C@@H]2COP(=O)(O)O[C@H]2[C@@H](O)[C@H](n3cnc4c(=O)[nH]c(N)nc43)O[C@@H]2COP(=O)(O)O[C@H]2[C@@H](O)[C@H](n3cnc4c(=O)[nH]c(N)nc43)O[C@@H]2COP(=O)(O)O[C@H]2C[C@H](n3cc(C)c(=O)[nH]c3=O)O[C@@H]2COP(=O)(O)O[C@H]2C[C@H](n3cc(C)c(=O)[nH]c3=O)O[C@@H]2COP(=O)(O)O[C@H]2[C@@H](O)[C@H](n3cnc4c(=O)[nH]c(N)nc43)O[C@@H]2COP(=O)(O)O[C@H]2[C@@H](O)[C@H](n3cnc4c(=O)[nH]c(N)nc43)O[C@@H]2COP(=O)(O)O[C@H]2[C@@H](O)[C@H](n3cnc4c(N)ncnc43)O[C@@H]2COP(=O)(O)O[C@H]2[C@@H](O)[C@H](n3ccc(N)nc3=O)O[C@@H]2COP(=O)(O)O[C@H]2[C@@H](O)[C@H](n3cnc4c(=O)[nH]c(N)nc43)O[C@@H]2COP(=O)(O)O[C@H]2[C@@H](O)[C@H](n3cnc4c(=O)[nH]c(N)nc43)O[C@@H]2COP(=O)(O)O[C@H]2[C@@H](O)[C@H](n3cnc4c(=O)[nH]c(N)nc43)O[C@@H]2COP(=O)(O)O[C@H]2[C@@H](O)[C@H](n3cnc4c(N)ncnc43)O[C@@H]2COP(=O)(O)O[C@H]2C[C@H](n3cc(C)c(=O)[nH]c3=O)O[C@@H]2COP(=O)(O)O[C@H]2[C@@H](O)[C@H](n3cnc4c(=O)[nH]c(N)nc43)O[C@@H]2COP(=O)(O)O[C@H]2[C@@H](O)[C@H](n3cnc4c(=O)[nH]c(N)nc43)O[C@@H]2COP(=O)(O)O[C@H]2C[C@H](n3cc(C)c(=O)[nH]c3=O)O[C@@H]2COP(=O)(O)O[C@H]2[C@@H](O)[C@H](n3cnc4c(=O)[nH]c(N)nc43)O[C@@H]2COP(=O)(O)O[C@H]2[C@@H](O)[C@H](n3ccc(N)nc3=O)O[C@@H]2COP(=O)(O)O[C@H]2[C@@H](O)[C@H](n3ccc(N)nc3=O)O[C@@H]2COP(=O)(O)O[C@H]2C[C@H](n3cc(C)c(=O)[nH]c3=O)O[C@@H]2COP(=O)(O)O[C@H]2[C@@H](O)[C@H](n3cnc4c(=O)[nH]c(N)nc43)O[C@@H]2COP(=O)(O)O[C@H]2[C@@H](O)[C@H](n3cnc4c(N)ncnc43)O[C@@H]2COc2ccc3c(c2)Oc2cc(O)ccc2C32OC(=O)c3ccccc32)O1 (some centres undefined)	Stable	0.18
C=C1NC(=O)C(C)=CN1[C@H]1C[C@H](OP(=O)(O)OC[C@H]2O[C@@H](n3cnc4c(=O)[nH]c(N)nc43)[C@H](O)[C@@H]2OP(=O)(O)OC[C@H]2O[C@@H](n3cnc4c(N)ncnc43)[C@H](O)[C@@H]2OP(=O)(O)OC[C@H]2O[C@@H](n3ccc(N)nc3=O)[C@H](O)[C@@H]2OP(=O)(O)OC[C@H]2O[C@@H](n3cc(C)c(=O)[nH]c3=O)C[C@@H]2OP(=O)(O)OC[C@@]23COCO[C@@H]([C@H](n4cc(C)c(=O)[nH]c4=O)O2)[C@@H]3O)[C@@H](COP(=O)(O)O[C@H]2[C@@H](O)[C@H](n3cnc4c(=O)[nH]c(N)nc43)O[C@@H]2COP(=O)(O)O[C@H]2[C@@H](O)[C@H](n3cnc4c(=O)[nH]c(N)nc43)O[C@@H]2COP(=O)(O)O[C@H]2[C@@H](O)[C@H](n3cnc4c(=O)[nH]c(N)nc43)O[C@@H]2COP(=O)(O)O[C@H]2[C@@H](O)[C@H](n3cnc4c(=O)[nH]c(N)nc43)O[C@@H]2COP(=O)(O)O[C@H]2C[C@H](n3cc(C)c(=O)[nH]c3=O)O[C@@H]2COP(=O)(O)O[C@H]2C[C@H](n3cc(C)c(=O)[nH]c3=O)O[C@@H]2COP(=O)(O)O[C@H]2[C@@H](O)[C@H](n3cnc4c(=O)[nH]c(N)nc43)O[C@@H]2COP(=O)(O)O[C@H]2[C@@H](O)[C@H](n3cnc4c(=O)[nH]c(N)nc43)O[C@@H]2COP(=O)(O)O[C@H]2[C@@H](O)[C@H](n3cnc4c(N)ncnc43)O[C@@H]2COP(=O)(O)O[C@H]2[C@@H](O)[C@H](n3ccc(N)nc3=O)O[C@@H]2COP(=O)(O)O[C@H]2[C@@H](O)[C@H](n3cnc4c(=O)[nH]c(N)nc43)O[C@@H]2COP(=O)(O)O[C@H]2[C@@H](O)[C@H](n3cnc4c(=O)[nH]c(N)nc43)O[C@@H]2COP(=O)(O)O[C@H]2[C@@H](O)[C@H](n3cnc4c(=O)[nH]c(N)nc43)O[C@@H]2COP(=O)(O)O[C@H]2[C@@H](O)[C@H](n3cnc4c(N)ncnc43)O[C@@H]2COP(=O)(O)O[C@H]2C[C@H](n3cc(C)c(=O)[nH]c3=O)O[C@@H]2COP(=O)(O)O[C@H]2[C@@H](O)[C@H](n3cnc4c(=O)[nH]c(N)nc43)O[C@@H]2COP(=O)(O)O[C@H]2[C@@H](O)[C@H](n3cnc4c(=O)[nH]c(N)nc43)O[C@@H]2COP(=O)(O)O[C@H]2C[C@H](n3cc(C)c(=O)[nH]c3=O)O[C@@H]2COP(=O)(O)O[C@H]2[C@@H](O)[C@H](n3cnc4c(=O)[nH]c(N)nc43)O[C@@H]2COP(=O)(O)O[C@H]2[C@@H](O)[C@H](n3ccc(N)nc3=O)O[C@@H]2COP(=O)(O)O[C@H]2[C@@H](O)[C@H](n3ccc(N)nc3=O)O[C@@H]2COP(=O)(O)O[C@H]2C[C@H](n3cc(C)c(=O)[nH]c3=O)O[C@@H]2COP(=O)(O)O[C@H]2[C@@H](O)[C@H](n3cnc4c(=O)[nH]c(N)nc43)O[C@@H]2COP(=O)(O)O[C@H]2[C@@H](O)[C@H](n3cnc4c(N)ncnc43)O[C@@H]2COc2ccc3c(c2)Oc2cc(O)ccc2C32OC(=O)c3ccccc32)O1 (some centres undefined)	Stable	0.27
